Measured values as given in PubChem BioAssay AID504476 (NMMLSC, 2011).
The source made the active and inactive calls.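 Rule for the calls: active = toxic dose divided by the dose restoring drug killing exceeds 10, where toxic dose is under 15 µM; inactive = the rest.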

System: Jurkat/DNR + daunorubicin, trypan blue viability, 3 d
Test: daunorubicin sensitization of ABCB1 resistant cells, SAR follow-up, cell-based, Jurkat/DNR, trypan blue viability, SAR set 2 (AID 504476)
Details: for CC50: measured here: TD50 toxicity without chemotherapeutic
Method in brief: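 System: Jurkat/DNR cells. Amount: 100,000 cells per mL. Probe or stimulus: daunorubicin held at a fixed, constant concentration. Dosing: test compound spanning 3 logs, 1 to 100 µM. Incubation: 3-day compound exposure alongside daunorubicin. Detection: trypan blue counts by microscopy. Read-out basis: concentration halving cell viability.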

Compound | EC50 | CC50 [µM]
O=C(c1ccoc1)N1CCCN(c2cc(-c3ccco3)nc3cc(-c4ccccc4)nn23)C1 | 0.35 µM (inactive) | 12
COc1ccc(-c2cc3nc(-c4ccco4)cc(N4CCN(C(=O)c5ccoc5)CC4)n3n2)cc1 | 5.77 µM | > 100
O=C(c1ccoc1)N1CCN(c2cc(-c3ccoc3)nc3cc(-c4ccccc4)nn23)CC1 | 0.42 µM (inactive) | 7.3
COc1ccccc1-c1cc(N2CCN(C(=O)c3ccoc3)CC2)n2nc(-c3ccccc3)cc2n1 | 0.17 µM (inactive) | 3.7
O=C(c1ccoc1)N1CCN(c2cc(-c3ccco3)nc3cc(-c4ccco4)nn23)CC1 | 0.19 µM (inactive) | 1.93
Cc1ccc(-c2cc3nc(-c4ccco4)cc(N4CCN(Cc5ccoc5)CC4)n3n2)cc1 | 0.35 µM (inactive) | 12.5
COc1cccc(-c2cc(N3CCN(C(=O)c4ccoc4)CC3)n3nc(-c4ccccc4)cc3n2)c1 | 0.18 µM (inactive) | 5.7
CC(=O)N1CCN(c2cc(-c3ccco3)nc3cc(-c4cccc(Cl)c4)nn23)CC1 | 0.08 µM | 17.6
CC(=O)N1CCN(c2cc(-c3ccco3)nc3cc(-c4ccccc4)nn23)CC1 | 0.19 µM (inactive) | 10.1
COc1cccc(-c2cc3nc(-c4ccco4)cc(N4CCN(C(C)=O)CC4)n3n2)c1 | 0.32 µM | 49.3
